# Assay results as given in PubChem BioAssay AID977615 (Broad Institute, 2014).
# Where “and” joins values, the source holds several entries; their conditions need not be identical. Equal entries are not always repeated. Calls of active or inactive are those of the source.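 How the source made its calls: active means cell killing with fitted AC50 at or below twice the top valid dose for that sample; inconclusive means flat curve losing 30 to 70% signal, or bad fit; inactive means the rest.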
# Assays:
# [1] = HEK293T cell cytotoxicity, dose response, cytotoxicity control, CellTiter-Glo luminescence, dry powder, set 17 (AID 977615); conditions: HEK293T viability, CellTiter-Glo ATP luminescence, 72 h; at 26 µM (top of the series)
# In short: (§1)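 system = HEK293T cell line | input = 2000 HEK293T cells seeded per well | buffer or medium = DMEM growth medium supplemented with 10% FBS | dosing = compound tested at multiple concentrations across a dose range | incubation = 24 h attachment, 72 h compound exposure, 37 °C, 5% CO2 | measured by = CellTiter-Glo ATP luminescence | benchmarks = positive control, 10 µM final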
# [2] = system: HEK293T viability, CellTiter-Glo ATP luminescence, 72 h; test: as above
# In short: as §1
SMILES,"activity change, negative = cytotoxic [1]",AC50 [2]
C[C@@H]1CN([C@@H](C)CO)S(=O)(=O)c2ccc(C#C[C@@H](C)O)cc2O[C@@H]1CN(C)Cc1ccc(-c2ccccc2)cc1,-8.45% (inactive),–
C[C@@H](O)C#Cc1ccc2c(c1)O[C@H](CN(C)Cc1ccc(-c3ccccc3)cc1)[C@@H](C)CN([C@@H](C)CO)S2(=O)=O,–,25.9 µM
C[C@@H](O)C#Cc1ccc2c(c1)O[C@@H](CN(C)Cc1ccc(-c3ccccc3Cl)cc1)[C@@H](C)CN([C@@H](C)CO)S2(=O)=O,–,0.364 µM
COc1cccc(-c2ccc(CN(C)C[C@@H]3Oc4cc(C#C[C@@H](C)O)ccc4S(=O)(=O)N([C@@H](C)CO)C[C@@H]3C)cc2)c1,–,0.884 µM
C[C@H]1CN([C@@H](C)CO)S(=O)(=O)c2ccc(C#CC(C)(C)O)cc2O[C@H]1CN(C)Cc1ccc(-c2ccccc2)cc1,–,18 µM
CNC[C@@H]1Oc2cc(Br)ccc2S(=O)(=O)N([C@@H](C)CO)C[C@@H]1C,-16.1% (inactive),–
Cc1ccc(-c2ccc(CN(C)C[C@@H]3Oc4cc(C#C[C@@H](C)O)ccc4S(=O)(=O)N([C@@H](C)CO)C[C@@H]3C)cc2)cc1,–,1.54 µM
C[C@@H](O)C#Cc1ccc2c(c1)O[C@@H](CN(C)Cc1ccncc1)[C@@H](C)CN([C@@H](C)CO)S2(=O)=O,-12% (inactive),–
C[C@H]1CN([C@@H](C)CO)S(=O)(=O)c2ccc(Br)cc2O[C@H]1CN(C)Cc1ccc(-c2ccccc2)cc1,-0.919% (inactive),–
C[C@H](O)C#Cc1ccc2c(c1)O[C@H](CN(C)Cc1ccc(-c3ccccc3)cc1)[C@H](C)CN([C@@H](C)CO)S2(=O)=O,-11.3% (inactive),–
COc1ccc(-c2ccc3c(c2)O[C@@H](CN(C)Cc2ccc(-c4ccccc4)cc2)[C@@H](C)CN([C@@H](C)CO)S3(=O)=O)cc1,–,> 52 µM (inactive)
C[C@@H](O)C#Cc1ccc2c(c1)O[C@@H](CN(C)Cc1cccnc1)[C@@H](C)CN([C@@H](C)CO)S2(=O)=O,2.11% (inactive),–
COc1ccc(-c2ccc(CN(C)C[C@@H]3Oc4cc(C#C[C@@H](C)O)ccc4S(=O)(=O)N([C@@H](C)CO)C[C@@H]3C)cc2)cc1,–,1.58 µM
C[C@@H](O)C#Cc1ccc2c(c1)O[C@@H](CN(C)Cc1ccc(-c3cccc(Cl)c3)cc1)[C@@H](C)CN([C@@H](C)CO)S2(=O)=O,–,2.08 µM
C[C@@H](O)C#Cc1ccc2c(c1)O[C@@H](CN(C)Cc1ccc(-c3ccccc3)cc1)[C@@H](C)CN([C@@H](C)CO)S2(=O)=O,–,3.61 µM and 2.94 µM
C[C@H](O)C#Cc1ccc2c(c1)O[C@@H](CN(C)Cc1ccc(-c3ccccc3)cc1)[C@H](C)CN([C@H](C)CO)S2(=O)=O,–,26.1 µM
C[C@@H](O)C#Cc1ccc2c(c1)O[C@@H](CN(C)S(=O)(=O)c1ccc(-c3ccccc3)cc1)[C@@H](C)CN([C@@H](C)CO)S2(=O)=O,-12.1% (inactive),–
C[C@@H]1CN([C@H](C)CO)S(=O)(=O)c2ccc(C#C[C@@H](C)O)cc2O[C@H]1CN(C)Cc1ccc(-c2ccccc2)cc1,-10.1% (inactive),–
Cc1cccc(-c2ccc(CN(C)C[C@@H]3Oc4cc(C#C[C@@H](C)O)ccc4S(=O)(=O)N([C@@H](C)CO)C[C@@H]3C)cc2)c1,–,1.53 µM
Cc1ccccc1-c1ccc(CN(C)C[C@@H]2Oc3cc(C#C[C@@H](C)O)ccc3S(=O)(=O)N([C@@H](C)CO)C[C@@H]2C)cc1,–,1.89 µM
C[C@@H](O)C#Cc1ccc2c(c1)O[C@@H](CN(C)Cc1ccc(-c3ccc(Cl)cc3)cc1)[C@@H](C)CN([C@@H](C)CO)S2(=O)=O,–,1.26 µM
CO[C@H]1CN(C)C(=O)c2ccc(NC(=O)c3ccc(F)cc3)cc2OC[C@H](C)N(C(=O)c2ccc(F)cc2)C[C@@H]1C,1.97% (inactive),–
C[C@H](CO)N1C[C@H](C)[C@H](CN(C)Cc2ccc(-c3ccccc3)cc2)Oc2cc(C#C[C@@H](C)O)ccc2S1(=O)=O,–,21.7 µM
C[C@@H]1CN([C@H](C)CO)S(=O)(=O)c2ccc(C#C[C@@H](C)O)cc2O[C@@H]1CN(C)Cc1ccc(-c2ccccc2)cc1,2.1% (inactive),–
C[C@H](O)C#Cc1ccc2c(c1)O[C@H](CN(C)Cc1ccc(-c3ccccc3)cc1)[C@@H](C)CN([C@@H](C)CO)S2(=O)=O,–,7.12 µM
C[C@H](O)C#Cc1ccc2c(c1)O[C@@H](CN(C)Cc1ccc(-c3ccccc3)cc1)[C@@H](C)CN([C@@H](C)CO)S2(=O)=O,–,22 µM
COc1ccccc1-c1ccc(CN(C)C[C@@H]2Oc3cc(C#C[C@@H](C)O)ccc3S(=O)(=O)N([C@@H](C)CO)C[C@@H]2C)cc1,–,1.35 µM
